Results as given in ChEMBL document CHEMBL1773028, “Pentasaccharide resin glycosides from Ipomoea pes-caprae” (2011).
The source made the active and inactive calls. No cut-off for these calls is given here.

Assays:
[1] = system: NCI/ADR-RES; test: Cytotoxicity against multidrug-resistance human MCF7/ADR cells after 48 hrs by MTT assay; assay type: functional, cell-based
Summary of the method: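 MCF-7/ADR cells grown in DMEM with 10% FBS, trypsinized, seeded at 4.5 × 10^4 cells/mL and held 24 h at 37 °C, 5% CO2. Compounds added in DMSO over 400 to 1 μg/mL. MTT read-out after 48 h exposure. Triplicate.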

[2] = system: NCI/ADR-RES; test: Reversal fold, ratio of IC50 for doxorubicin alone to IC50 for doxorubicin in presence of compound in human MCF7/ADR cells after 48 hrs by MTT assay; assay type: functional
Summary of the method: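 MCF-7/ADR cells seeded at 4.5 × 10^3 per well. Doxorubicin serially diluted 0.008–25 μg/mL, with or without 5 μg/mL sample; verapamil 5 μg/mL as positive control. MTT after 48 h. Doxorubicin IC50 computed relative to untreated cells (100%). RF = IC50 doxorubicin alone / IC50 with sample. Triplicate.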

CCCCCCCCCCCC(=O)O[C@H]1[C@H](O[C@@H]2[C@H]3OC(=O)CCCCCCCCC[C@H](CCCCC)O[C@@H]4O[C@H](C)[C@H](O)[C@H](O)[C@H]4O[C@H](O[C@H]2C)[C@@H]3O)O[C@@H](C)[C@H](O[C@@H]2O[C@@H](C)[C@H](OC(=O)C(C)C)[C@@H](OC(=O)/C=C/c3ccccc3)[C@H]2O)[C@H]1O[C@@H]1O[C@@H](C)[C@H](O)[C@@H](O)[C@H]1O [PESCAPREIN XXV]
Activity [1]: inactive | Ratio IC50 [2]: 2.1

CCCCCC(=O)O[C@H]1[C@H](O[C@@H]2[C@@H](O)[C@H]3OC(=O)CCCCCCCCC[C@H](CCCCC)O[C@@H]4O[C@H](C)[C@H](O)[C@H](O)[C@H]4O[C@@H]3O[C@H]2C)O[C@@H](C)[C@H](O[C@@H]2O[C@@H](C)[C@H](OC(=O)[C@@H](C)CC)[C@@H](OC(=O)/C=C/c3ccccc3)[C@H]2O)[C@H]1O[C@@H]1O[C@@H](C)[C@H](O)[C@@H](O)[C@H]1O [PESCAPREIN XXIX]
Activity [1]: inactive | Ratio IC50 [2]: 3.2

COc1ccc(CCN(C)CCCC(C#N)(c2ccc(OC)c(OC)c2)C(C)C)cc1OC (centres undefined) [VERAPAMIL]
Ratio IC50 [2]: 21

CCCCC[C@H]1CCCCCCCCCC(=O)O[C@H]2[C@@H](O)[C@H](O[C@H]3[C@H](O1)O[C@H](C)[C@H](O)[C@@H]3O)O[C@@H](C)[C@@H]2O[C@@H]1O[C@@H](C)[C@H](O[C@@H]2O[C@@H](C)[C@H](OC(=O)[C@@H](C)CC)[C@@H](OC(=O)/C=C/c3ccccc3)[C@H]2O)[C@@H](O[C@@H]2O[C@@H](C)[C@H](O)[C@@H](O)[C@H]2O)[C@H]1OC(=O)[C@@H](C)CC [PESCAPREIN XXVII]
Activity [1]: inactive | Ratio IC50 [2]: 1.9

CCCCCCCCCCCC(=O)O[C@H]1[C@H](O[C@@H]2[C@H]3OC(=O)CCCCCCCCC[C@H](CCCCC)O[C@@H]4O[C@H](C)[C@H](O)[C@H](O)[C@H]4O[C@H](O[C@H]2C)[C@@H]3O)O[C@@H](C)[C@H](O[C@@H]2O[C@@H](C)[C@H](OC(=O)[C@@H](C)CC)[C@@H](O)[C@H]2OC(=O)/C=C/c2ccccc2)[C@H]1O[C@@H]1O[C@@H](C)[C@H](O)[C@@H](O)[C@H]1O [PESCAPREIN XXI]
Activity [1]: inactive | Ratio IC50 [2]: 1.5

CCCCCCCCCC(=O)O[C@H]1[C@H](O[C@@H]2[C@H]3OC(=O)CCCCCCCCC[C@H](CCCCC)O[C@@H]4O[C@H](C)[C@H](O)[C@H](O)[C@H]4O[C@H](O[C@H]2C)[C@@H]3O)O[C@@H](C)[C@H](O[C@@H]2O[C@@H](C)[C@H](OC(=O)[C@@H](C)CC)[C@@H](O)[C@H]2OC(=O)/C=C/c2ccccc2)[C@H]1O[C@@H]1O[C@@H](C)[C@H](O)[C@@H](O)[C@H]1O [PESCAPREIN XXIV]
Activity [1]: inactive | Ratio IC50 [2]: 1.8

CCCCCCCCCC(=O)O[C@H]1[C@H](O[C@@H]2[C@H]3OC(=O)CCCCCCCCC[C@H](CCCCC)O[C@@H]4O[C@H](C)[C@H](O)[C@H](O)[C@H]4O[C@H](O[C@H]2C)[C@@H]3O)O[C@@H](C)[C@H](O[C@@H]2O[C@@H](C)[C@H](OC(=O)[C@@H](C)CC)[C@@H](OC(=O)/C=C/c3ccccc3)[C@H]2O)[C@H]1O[C@@H]1O[C@@H](C)[C@H](O)[C@@H](O)[C@H]1O [PESCAPREIN XXIII]
Activity [1]: inactive | Ratio IC50 [2]: 2.9

CCCCCCCC(=O)O[C@H]1[C@H](O[C@@H]2[C@H]3OC(=O)CCCCCCCCC[C@H](CCCCC)O[C@@H]4O[C@H](C)[C@H](O)[C@H](O)[C@H]4O[C@H](O[C@H]2C)[C@@H]3O)O[C@@H](C)[C@H](O[C@@H]2O[C@@H](C)[C@H](OC(=O)[C@@H](C)CC)[C@@H](OC(=O)/C=C/c3ccccc3)[C@H]2O)[C@H]1O[C@@H]1O[C@@H](C)[C@H](O)[C@@H](O)[C@H]1O [PESCAPREIN XXVIII]
Activity [1]: inactive | Ratio IC50 [2]: 2.3

CCCCCCCCCC(=O)O[C@H]1[C@H](O[C@@H]2[C@H]3OC(=O)CCCCCCCCC[C@H](CCCCC)O[C@@H]4O[C@H](C)[C@H](O)[C@H](O)[C@H]4O[C@H](O[C@H]2C)[C@@H]3O)O[C@@H](C)[C@H](O[C@@H]2O[C@@H](C)[C@H](OC(=O)C(C)C)[C@@H](OC(=O)/C=C/c3ccccc3)[C@H]2O)[C@H]1O[C@@H]1O[C@@H](C)[C@H](O)[C@@H](O)[C@H]1O [PESCAPREIN XXVI]
Activity [1]: inactive | Ratio IC50 [2]: 3.7

CCCCCCCCCC(=O)O[C@H]1[C@H](O[C@@H]2[C@@H](O)[C@H]3OC(=O)CCCCCCCCC[C@H](CCCCC)O[C@@H]4O[C@H](C)[C@H](O)[C@H](O)[C@H]4O[C@@H]3O[C@H]2C)O[C@@H](C)[C@H](O[C@@H]2O[C@@H](C)[C@H](O)[C@@H](OC(=O)[C@@H](C)CC)[C@H]2O)[C@H]1O[C@@H]1O[C@@H](C)[C@H](O)[C@@H](O)[C@H]1O [PESCAPREIN XXX]
Activity [1]: inactive | Ratio IC50 [2]: 2.3
